# Results pooled from the literature.
# Lines come from different studies, so protocols differ.
# Target: Prostaglandin G/H synthase 1 (PTGS1, Ovis aries, UniProt P05979)
# Read-out: enzyme activity
# Action: inhibitor
# Residues used in one study (P05979 25-600): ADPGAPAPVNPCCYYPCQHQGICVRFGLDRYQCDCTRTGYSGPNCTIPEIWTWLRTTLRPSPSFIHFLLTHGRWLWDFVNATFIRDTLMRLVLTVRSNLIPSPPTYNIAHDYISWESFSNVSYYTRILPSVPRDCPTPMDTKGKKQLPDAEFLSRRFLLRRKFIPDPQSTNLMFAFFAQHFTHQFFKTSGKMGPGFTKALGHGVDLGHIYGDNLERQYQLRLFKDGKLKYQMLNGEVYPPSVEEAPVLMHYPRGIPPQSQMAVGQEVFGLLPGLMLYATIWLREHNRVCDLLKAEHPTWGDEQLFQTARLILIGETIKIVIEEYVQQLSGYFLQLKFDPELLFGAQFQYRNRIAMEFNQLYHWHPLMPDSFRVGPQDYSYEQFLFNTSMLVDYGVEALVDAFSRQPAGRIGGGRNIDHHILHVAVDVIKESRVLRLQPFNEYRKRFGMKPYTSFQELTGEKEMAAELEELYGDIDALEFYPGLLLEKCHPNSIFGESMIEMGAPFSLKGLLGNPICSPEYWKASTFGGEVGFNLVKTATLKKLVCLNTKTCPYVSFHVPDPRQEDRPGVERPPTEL
Structure (SMILES),method,IC50
CS(=O)(=O)c1ccc(-n2cc(/C=N/N=c3\[nH]c(-c4ccc([N+](=O)[O-])cc4)cs3)c(-c3ccc(Br)cc3)n2)cc1,,24.5 µM
Fc1ccc(-c2ccccc2F)cc1OC(F)(F)F,absorbance,11 µM
Cc1cccc2nc(-c3ccc(S(C)(=O)=O)cc3)c(Nc3ccc(Cl)cc3)n12,fluorescence,27.1 µM
CSc1ccc(/C=C2\C=C(CC(=O)NS(=O)(=O)C(F)(F)F)c3cc(F)ccc32)cc1,,0.7 to 1 µM
COc1ccc(-c2nn(-c3ccc(S(C)(=O)=O)cc3)cc2C=N/N=c2\[nH]c(-c3ccc([N+](=O)[O-])cc3)cs2)cc1,,23.2 µM
COc1ccccc1-c1ccc([N+](=O)[O-])cc1,absorbance,8.79 µM
CS(=O)(=O)c1ccc(-c2ncc(Cl)cc2-c2nc3ccccc3s2)cc1,absorbance,> 100 µM
Cc1cccn2c(Nc3ccc(Cl)cc3)c(-c3ccc(S(C)(=O)=O)cc3)nc12,fluorescence,29.4 µM
O=[N+]([O-])c1ccc(-c2ccccc2F)cc1,absorbance,10.1 µM
CS(=O)(=O)c1ccc(-n2cc(/C=N/N=c3\[nH]c(-c4ccc([N+](=O)[O-])cc4)cs3)c(-c3ccc([N+](=O)[O-])cc3)n2)cc1,,38.5 µM
O=C(O)CC1=C/C(=C\c2cccc(-c3ccc(F)cc3)n2)c2ccc(F)cc21,,9.3 µM
COc1ccccc1-c1ccc(F)c(OC(F)(F)F)c1,absorbance,10.8 µM
CC(C)Cc1ccc(-c2nn(-c3ccc(S(C)(=O)=O)cc3)cc2/C=N/N=c2\[nH]c(-c3ccc([N+](=O)[O-])cc3)cs2)cc1,,34.4 µM
Cc1cccn2c(Nc3ccccc3)c(-c3ccc(S(C)(=O)=O)cc3)nc12,fluorescence,35.6 µM
CC(C)Cc1ccc(-c2nn(-c3ccc(S(C)(=O)=O)cc3)cc2/C=N/N=c2\[nH]c(-c3ccc(Br)cc3)cs2)cc1,,27.5 µM
NS(=O)(=O)c1ccc(-c2ncccc2-c2nc3ccccc3s2)cc1,absorbance,> 100 µM
Cc1ccc(Nc2c(-c3ccc(S(C)(=O)=O)cc3)nc3cccc(C)n23)cc1,fluorescence,19.6 µM
C[C@@H]1O[C@@H](OC[C@H]2O[C@@H](Oc3c(-c4ccc(O)cc4)oc4cc(O)cc(O)c4c3=O)[C@H](O[C@@H]3O[C@H](CO)[C@@H](O)[C@H](O)[C@H]3O)[C@@H](O)[C@@H]2O)[C@H](O)[C@H](O)[C@H]1O,absorbance,12.9 µM
Cc1ccn2c(Nc3ccc(F)cc3)c(-c3ccc(S(C)(=O)=O)cc3)nc2c1,fluorescence,33.6 µM
CSc1ccc(/C=C2\C=C(CC(=O)NS(=O)(=O)c3ccc4ccccc4c3)c3cc(F)ccc32)cc1,,2 µM
Cc1cccc2nc(-c3ccc(S(C)(=O)=O)cc3)c(Nc3ccc(F)cc3)n12,fluorescence,40.2 µM
COc1ccccc1-c1cccc([N+](=O)[O-])c1F,absorbance,9.34 µM
CS(=O)(=O)c1ccc(-c2nc3ccccn3c2Nc2ccc(Cl)cc2)cc1,fluorescence,34.3 µM
CS(=O)(=O)c1ccc(-c2ncccc2-c2nc3ccccc3s2)cc1,absorbance,> 100 µM
